Measurements reported in ChEMBL document CHEMBL2029222, “Synthesis and biological evaluation of a class of 5-benzylidene-2-phenyl-thiazolinones as potent 5-lipoxygenase inhibitors” (Bioorg Med Chem, 2012).

Key:
U-937 [1] = test: Cytotoxicity against human U937 cells assessed as cell viability after 48 hrs by WST-1 assay; type: cell-based; conditions: U-937, 48 h
In short: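 U937 cells (10^4 per well, RPMI with 10% FCS, 37 °C, 5% CO2) treated with increasing compound concentrations for 48 h in 10% FCS; mitochondrial metabolic activity read by WST-1 kit protocol. IC50 for viability loss; at least three experiments, mean ± SE.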

U-937 [2] = test: Cytotoxicity against human U937 cells assessed as LDH leakage at 30 uM after 48 hrs by microplate reader assay relative to control; type: cell-based; conditions: u-937, 48 h
[3] = molecular target: T1, Polyunsaturated fatty acid 5-lipoxygenase (Homo sapiens) (UniProt P09917); test: Inhibition of 5-lipoxygenase in cell free S100 freshly isolated human PMNL cells assessed as assessed as residual activity at 10 uM preincubated for 15 mins measured after 10 mins by HPLC analysis relative to control
T1 sequence (whole entry): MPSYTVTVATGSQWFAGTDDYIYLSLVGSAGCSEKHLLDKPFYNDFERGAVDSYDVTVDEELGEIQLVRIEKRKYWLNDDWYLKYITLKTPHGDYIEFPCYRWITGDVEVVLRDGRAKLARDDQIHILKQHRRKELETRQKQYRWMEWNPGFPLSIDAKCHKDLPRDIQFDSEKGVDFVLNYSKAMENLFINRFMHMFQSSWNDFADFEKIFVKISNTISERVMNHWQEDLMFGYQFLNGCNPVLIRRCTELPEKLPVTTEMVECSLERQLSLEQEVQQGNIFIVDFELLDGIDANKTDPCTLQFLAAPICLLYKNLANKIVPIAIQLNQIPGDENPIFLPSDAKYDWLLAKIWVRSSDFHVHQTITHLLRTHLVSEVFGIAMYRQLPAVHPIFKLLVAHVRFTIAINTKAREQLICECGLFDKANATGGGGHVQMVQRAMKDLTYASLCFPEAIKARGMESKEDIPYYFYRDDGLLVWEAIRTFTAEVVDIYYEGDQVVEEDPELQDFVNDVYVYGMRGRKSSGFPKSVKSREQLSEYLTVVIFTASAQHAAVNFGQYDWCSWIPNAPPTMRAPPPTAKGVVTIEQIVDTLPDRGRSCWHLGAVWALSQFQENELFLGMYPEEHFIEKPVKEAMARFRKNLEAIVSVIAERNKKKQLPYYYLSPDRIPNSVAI
In short: (§1)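 Human donor PMNL in PBS with 1 mM EDTA plus protease inhibitors, sonicated, spun 100,000g 70 min at 4 °C. S100 equivalent to 7.5 × 10^6 cells in PBS pH 7.4, 1 mM EDTA, 1 mM ATP; compound or DMSO 15 min at 4 °C, then 20 µM AA plus 2 mM CaCl2, 10 min at 37 °C. Methanol stop; products by HPLC; n≥3, mean ± SE.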

[4] = molecular target: T1, Polyunsaturated fatty acid 5-lipoxygenase (Homo sapiens); test: Inhibition of 5-lipoxygenase in human polynuclear leukocytes assessed as residual activity at 1 uM preincubated for 15 mins measured after 10 mins by HPLC analysis relative to control; type: cell-based
In short: (§2)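 Freshly isolated human PMNL (5 × 10^6 per mL PBS pH 7.4, 1 mg/mL glucose, 1 mM CaCl2) preincubated with compounds 15 min at 37 °C, then stimulated with A23187 (2.5 µM) plus AA (20 µM) for 10 min. Methanol stop, PGB1 internal standard; LTB4, all-trans isomers and 5-H(P)ETE per 10^6 cells by HPLC. n≥3, mean ± SE.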

[5] = molecular target: T1, Polyunsaturated fatty acid 5-lipoxygenase (Homo sapiens); test: Inhibition of 5-lipoxygenase in human polynuclear leukocytes assessed as residual activity at 10 uM preincubated for 15 mins measured after 10 mins by HPLC analysis relative to control; type: cell-based; in short: as §2
[6] = molecular target: T1, Polyunsaturated fatty acid 5-lipoxygenase (Homo sapiens); test: Inhibition of 5-lipoxygenase in cell free S100 freshly isolated human PMNL cells assessed as assessed as residual activity at 1 uM preincubated for 15 mins measured after 10 mins by HPLC analysis relative to control; in short: as §1
[7] = molecular target: T2, Polyunsaturated fatty acid 5-lipoxygenase (Homo sapiens, UniProt P09917); test: Inhibition of 5-lipoxygenase in human polynuclear leukocytes assessed as inhibition of A23187-stimulated 5-LO product formation preincubated for 15 mins measured after 10 mins by HPLC analysis; type: cell-based
T2 sequence (P09917 whole entry): T1 sequence (whole entry)

[8] = molecular target: T2, Polyunsaturated fatty acid 5-lipoxygenase; test: Inhibition of 5-lipoxygenase in cell free S100 freshly isolated human PMNL cells assessed as inhibition of 5-LO product formation preincubated for 15 mins measured after 10 mins by HPLC analysis

COc1ccc(/C=C2\SC(c3ccc(Cl)cc3)=NC2=O)c2ccccc12
IC50 (U-937 [1]): > 30 µM | Activity (U-937 [2]): 12.2%

CCCOc1ccc(/C=C2\SC(c3ccc(Cl)cc3)=NC2=O)cc1
IC50 (U-937 [1]): 21.1 µM | Activity (U-937 [2]): 48.9%

O=C1N=C(c2ccc(Cl)cc2)S/C1=C\c1ccc(Oc2ccccc2)cc1
IC50 (U-937 [1]): > 30 µM | Activity (U-937 [2]): 12%

COc1ccc(/C(C)=C2\SC(c3ccc(C)cc3)=NC2=O)cc1
IC50 (U-937 [1]): 12.1 µM | Activity (U-937 [2]): 106%

COc1ccc(/C=C2\SC(c3ccc4ccccc4c3)=NC2=O)cc1
IC50 (U-937 [1]): > 30 µM | Activity (U-937 [2]): 4.1%

COc1ccc(/C=C2\SC(c3ccc(OC)cc3)=NC2=O)cc1
Activity [3]: 38.8% | Activity [4]: 21.4%

CC(=O)N(O)C/C=C/c1cccc(Oc2ccccc2)c1
Activity [3]: < 10% | IC50 (U-937 [1]): > 30 µM | Activity (U-937 [2]): 0.8% | Activity [5]: < 10%

COc1ccc(C2=NC(=O)/C(=C/c3ccc(C)cc3)S2)cc1
IC50 (U-937 [1]): > 30 µM | Activity (U-937 [2]): 15.8%

COc1ccc(/C=C2\SC(c3ccc(C)cc3)=NC2=O)cc1
IC50 (U-937 [1]): > 30 µM | Activity (U-937 [2]): 2.7%

COc1ccc(/C=C2\SC(c3ccc(N)cc3)=NC2=O)cc1
Activity [6]: 37.2% | Activity [4]: 72.9%

COc1ccc(C2=NC(=O)/C(=C/c3cc4ccccc4[nH]3)S2)cc1
IC50 [7]: 0.67 µM | Activity [3]: 21.4% | IC50 [8]: 0.57 µM | Activity [5]: 20.5%

COc1ccc(/C=C2\SC(c3cccc(NC(=O)C45CC6CC(CC(C6)C4)C5)c3)=NC2=O)cc1
IC50 (U-937 [1]): > 30 µM | Activity (U-937 [2]): 8.4%
